Reference: ChEMBL document CHEMBL4513216, “Probing the Open Global Health Chemical Diversity Library for Multistage-Active Starting Points for Next-Generation Antimalarials” (ACS Infect Dis, 2020)

Experiment: Toxicity liver stage against HepG2, at 10uM
Type: cell-based
Design: test concentration 10 uM, cell line HepG2-A16-CD81EGFP
Conditions: human, HepG2-A16-CD81EGFP cells; read-out: INHIBITION
Summary of the method: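 Uninfected HepG2-A16-CD81EGFP cells, 3 × 10^3 per well, 1536-well, plated on prespotted compound at 10 μM final, parasite-free screening media added to match infected plates; puromycin 10 μM positive, DMSO 0.5% negative; run in parallel with 48 h PbLuc assay at 37 °C, 5% CO2; viability by CellTiter-Glo luminescence, normalized to controls.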
With `COc1ccc2oc(C(C)NC(=O)NC3CCN(C)CC3)c(C)c2c1` (configuration not stated) the cytotoxicity at 10 µM was 2.62%.
With `Cc1ccc(CNC2(Cc3cc(C(C)(C)O)on3)COC2)o1` the cytotoxicity at 10 µM was -1.18%.
`Cc1ccc(-n2nc(C)c3c(C)cc(OCC(=O)NC(C)C)nc32)cc1` showed a cytotoxicity at 10 µM of -3.61%.
Compound `COc1c(C(=O)N2CCOCC2)cnc2c1c(C)nn2C` has a cytotoxicity at 10 µM of 1.64%.
In the case of `CNC(=O)CN1C(=O)CCC12CCCN(CCc1ccccc1)C2` (configuration not stated), the cytotoxicity at 10 µM is reported as 1.35%.
`CC(=O)N1CCCC2(CCN(c3ccccc3)C2=O)C1` (configuration not stated) showed a cytotoxicity at 10 µM of 1.91%.
With `Cc1cc(C(=O)N2CC[C@@H](O)[C@@H]2Cc2ccccc2)no1` the cytotoxicity at 10 µM was -1.36%.
Compound `CS(=O)(=O)N1CCCC12CCCN(c1nccs1)C2` (configuration not stated) has a cytotoxicity at 10 µM of 4.92%.
`Cc1noc([C@]23COC[C@H]2CN(S(=O)(=O)C2CC2)C3)n1` showed a cytotoxicity at 10 µM of 8.1%.
With `CCN1CCC2(COCc3c(C)nc(N(C)C)nc32)C1` (configuration not stated) the cytotoxicity at 10 µM was 5.76%.
`COCCNC(=O)Cn1c(-c2ccc(Cl)cc2)nc(C)c(CCO)c1=O` gave a cytotoxicity at 10 µM of -13.1%.
Work on `CCc1cnc2c(c1NCc1ccncc1)c(=O)n(C)c(=O)n2C` yielded a cytotoxicity at 10 µM of -12.1%.
For `Cc1ccc(N2CCN(C(=O)COc3ccccc3)CC2)nn1`, the cytotoxicity at 10 µM was -14.6%.
Work on `Fc1cccc(Cl)c1CNCCCOc1ccccn1` yielded a cytotoxicity at 10 µM of -3.33%.
Compound `CC1(C)CC(=O)N(CC(=O)Nc2ccon2)c2ccccc21` has a cytotoxicity at 10 µM of -3.43%.
Compound `COc1ccc(C2CN(c3cc(C)ncn3)CCN2C(C)=O)cc1` (configuration not stated) has a cytotoxicity at 10 µM of 0.23%.
With `COCC(=O)N1CCCC1(C(=O)N(C)C)c1cnccn1` (configuration not stated) the cytotoxicity at 10 µM was 3.96%.
For `COCCC(=O)NCCc1nc(N(C)C)ncc1-c1ccncc1`, the cytotoxicity at 10 µM was 1.68%.
In the case of `CNC(=O)c1ccc(C2CN(Cc3ccc(F)cc3)CCO2)nc1` (configuration not stated), the cytotoxicity at 10 µM is reported as -0.378%.
`CC(C)c1nc(O)c2nnn(C[C@H]3CCCN(Cc4cccs4)C3)c2n1` gave a cytotoxicity at 10 µM of 10.8%.
In the case of `COc1ccc(N2CCN(C(=O)OC(C)(C)C)C(C(=O)O)C2)cc1` (configuration not stated), the cytotoxicity at 10 µM is reported as -0.318%.
With `CC(=O)N1CCC(c2ccnc(Nc3cc(C(F)(F)F)ccn3)n2)C1` (configuration not stated) the cytotoxicity at 10 µM was 11%.
Work on `Cc1cn[nH]c1C1CCCCN1C(=O)CCc1ccc(F)cc1` (configuration not stated) yielded a cytotoxicity at 10 µM of 1.52%.
Compound `COC(=O)CC(NC(=O)c1cccc(N2CCCC2=O)c1)C(=O)OC` (configuration not stated) has a cytotoxicity at 10 µM of -55.6%.
For `CC1CCN(C(=O)c2cn(-c3ccc(C(F)(F)F)cn3)nn2)CC1`, the cytotoxicity at 10 µM was -53.1%.
For `CC(C)Cn1ccnc1CNC(=O)NC(C)(C)c1nccs1`, the cytotoxicity at 10 µM was -5.66%.
For `COCCS(=O)(=O)NCc1ccc(N(C)C)c(C)c1`, the cytotoxicity at 10 µM was -8.35%.
With `Cc1oc(CNC(=O)Cc2ccc3ccccc3c2)cc1C(=O)O` the cytotoxicity at 10 µM was 3.63%.
Work on `CC(C#N)(NC(=O)c1ccc(C#N)cc1)C1CC1` (configuration not stated) yielded a cytotoxicity at 10 µM of -3.67%.
`CCn1cc(S(=O)(=O)NCC(OC)c2ccccc2)cn1` (configuration not stated) showed a cytotoxicity at 10 µM of 1.64%.
`Fc1cccnc1N1CCCC(c2nccs2)C1` (configuration not stated) gave a cytotoxicity at 10 µM of 1.48%.
In the case of `Cc1ccc(NC(=O)Cc2c(C)nc3c(c2C)c(=O)[nH]n3C)cc1F`, the cytotoxicity at 10 µM is reported as 6.87%.
`Cc1oc2nc[nH]c(=O)c2c1C(=O)N1CCCC(n2cccn2)C1` (configuration not stated) gave a cytotoxicity at 10 µM of -0.513%.
Compound `CCC(CC)(CNC(=O)NC1CCCC1(C)C)S(C)(=O)=O` (configuration not stated) has a cytotoxicity at 10 µM of 9.18%.
Work on `CS(=O)(=O)c1nnc(NC(=O)CCc2cccs2)[nH]1` yielded a cytotoxicity at 10 µM of 8.91%.
Work on `CN(C)C(=O)CN(C)C(=O)c1cnc(Cc2ccc(F)cc2)s1` yielded a cytotoxicity at 10 µM of 8.66%.
Compound `COc1cccc(CN(C)C(=O)Nc2ccc3c(c2)OCCO3)c1` has a cytotoxicity at 10 µM of -0.627%.
With `Cc1csc(N2CCN(Cc3ccccn3)CC2C)n1` (configuration not stated) the cytotoxicity at 10 µM was -8.84%.
`Cc1cc(C)n(CC2CCCN2C(=O)c2ccc3[nH]nnc3c2)n1` (configuration not stated) gave a cytotoxicity at 10 µM of -13.1%.
With `C[C@H](NS(C)(=O)=O)C(=O)NCc1cc(-c2ccco2)n[nH]1` the cytotoxicity at 10 µM was -8.27%.
Compound `CC(C)CNc1nccc(-c2cnc3sc(Cl)cn3c2=O)n1` has a cytotoxicity at 10 µM of -0.723%.
With `COc1cc(N2CCCC(c3nccn3Cc3cccnc3)C2)ncn1` (configuration not stated) the cytotoxicity at 10 µM was -1.86%.
For `O=C(NC[C@@H]1CCCO1)c1ccc(S(=O)(=O)N[C@@H]2CCNC2)cc1`, the cytotoxicity at 10 µM was -42.2%.
For `CCCS(=O)(=O)N1CCCC(c2cccc(C(=O)O)c2)C1` (configuration not stated), the cytotoxicity at 10 µM was 6.09%.
`O=C(CCCc1cn[nH]c1)N1C[C@@H](CN2CCOCC2)[C@@H](CO)C1` showed a cytotoxicity at 10 µM of -15.8%.
`Cc1cccc(Cn2cc(C)c(N)n2)c1` showed a cytotoxicity at 10 µM of -4.14%.
Work on `CNc1cncc(C2CCCN2Cc2c[nH]cn2)n1` (configuration not stated) yielded a cytotoxicity at 10 µM of 0.192%.
In the case of `Cc1ccc(-n2ncc(C(=O)N3CCCC3c3cnn(C)c3)c2C)cc1` (configuration not stated), the cytotoxicity at 10 µM is reported as -7.79%.
Work on `CC(C)CC(=O)NS(=O)(=O)c1ccc(C#N)cc1C(F)(F)F` yielded a cytotoxicity at 10 µM of -8.64%.
In the case of `CC(C(=O)Nc1ccc(N2CCCCC2)nc1)n1ccnc1` (configuration not stated), the cytotoxicity at 10 µM is reported as -29.8%.
`O=C(NCCNc1ncccn1)C1CC(=O)N(Cc2ccco2)C1` (configuration not stated) showed a cytotoxicity at 10 µM of -8.78%.
For `O=C(NCCCn1nc2ccccn2c1=O)Nc1ccccc1`, the cytotoxicity at 10 µM was -13.6%.
In the case of `Cn1nc2c(cc1=O)CN(Cc1coc(-c3ccccc3)n1)CC2`, the cytotoxicity at 10 µM is reported as -4.5%.
In the case of `CC(C)n1cnnc1C1CCCN(C(=O)COCc2ccccc2)C1` (configuration not stated), the cytotoxicity at 10 µM is reported as -20.3%.
`C1CC(c2noc(C3CC3)n2)N(Cc2nc(C3CC3)no2)C1` (configuration not stated) showed a cytotoxicity at 10 µM of -12.8%.
In the case of `COc1c(C)cnc(CN(C)C(=O)c2ccccc2F)c1C`, the cytotoxicity at 10 µM is reported as -9.11%.
`Cc1cnn(CCNCCCOc2ccccc2)c1` gave a cytotoxicity at 10 µM of -11.8%.
Compound `COc1ccc(C(=O)NS(=O)(=O)c2ccc(C#N)cc2C(F)(F)F)cc1` has a cytotoxicity at 10 µM of -10.5%.
Work on `O=C(NCc1cc[nH]n1)NCC(O)c1ccc(F)cc1F` (configuration not stated) yielded a cytotoxicity at 10 µM of 1.78%.
With `CC(=O)N1CCCN(C(=O)NCCc2cc(Cl)cc(Cl)c2)CC1` the cytotoxicity at 10 µM was 4.55%.
For `Cc1ccc(N2CCCC(NCC(=O)Nc3cc(C)no3)C2)nn1` (configuration not stated), the cytotoxicity at 10 µM was 3.61%.
`CCNC(c1cccnc1)c1cc(C)cc(C)c1` (configuration not stated) gave a cytotoxicity at 10 µM of 2.77%.
In the case of `O=C(CCc1ccccc1)N1CCC(N2CCNC2=O)CC1`, the cytotoxicity at 10 µM is reported as 5.49%.
`CC(C)c1ccsc1C(=O)N1CCCN(Cc2cscn2)CC1` showed a cytotoxicity at 10 µM of 4.07%.
Compound `CC(=O)N1CCN(Cc2nccs2)CC2(CC(=O)N(C)C2)C1` (configuration not stated) has a cytotoxicity at 10 µM of 3.03%.
Compound `c1ccc(CN2CCCn3nnc(Cn4cccc4)c3C2)nc1` has a cytotoxicity at 10 µM of 8.37%.
`O=C(CN1CC(c2nc(Cc3ccccc3)no2)C1)NCC1CCCO1` (configuration not stated) gave a cytotoxicity at 10 µM of -6.06%.
Compound `CC(C)NC(=O)[C@@H]1CCO[C@@H]2CCN(c3ncccn3)C[C@@H]21` has a cytotoxicity at 10 µM of 7.92%.
Compound `c1csc(CN2CCc3onc(Cn4cccc4)c3C2)c1` has a cytotoxicity at 10 µM of 6.59%.
With `COc1cccc(CN2CCc3nc(C(N)=O)sc3CC2)c1` the cytotoxicity at 10 µM was -3.79%.
`COCCN1CCO[C@@H]2CN(Cc3ccccc3OC)C[C@@H]2C1` gave a cytotoxicity at 10 µM of -2.48%.
Work on `O=C(O)CN1CCC(C(F)(F)F)CC1` yielded a cytotoxicity at 10 µM of 17.2%.
`CN(C)C(=O)N1CC[C@H]2[C@H]1CCN2c1nncs1` showed a cytotoxicity at 10 µM of -1.19%.
`CCN1CCOCC12CCN(c1ccc(C#N)cc1)CC2` gave a cytotoxicity at 10 µM of -6.93%.
For `O=S(=O)(c1ccc(F)cc1)N1CC[C@H]2[C@H]1CCN2c1ncccn1`, the cytotoxicity at 10 µM was -2.85%.
`Cc1cnc(N2CCN(C)c3ncccc3C2)nc1` gave a cytotoxicity at 10 µM of -5.86%.
With `O=C(c1c[nH]cn1)N1CCC(F)(F)C2(CCN(c3ncccn3)C2)C1` (configuration not stated) the cytotoxicity at 10 µM was 9.76%.
In the case of `CC(C)NC(=O)N1CCOC2(CCCN(c3ncccc3F)C2)C1` (configuration not stated), the cytotoxicity at 10 µM is reported as -4.45%.
With `CNC(=O)CNC1CC2(CCN(c3ncccn3)CC2)c2ccccc21` (configuration not stated) the cytotoxicity at 10 µM was 4.68%.
`COCC1Cn2nnc(-c3cnn(C)c3)c2CN1Cc1cccs1` (configuration not stated) gave a cytotoxicity at 10 µM of 6.24%.
With `CCOCC(=O)N1Cc2[nH]nc(COCC3CC3)c2C1` the cytotoxicity at 10 µM was 9.29%.
Compound `CC(C)CN1C[C@@H]2C[C@H](C(=O)Nc3cccnc3)[C@H](C1)O2` has a cytotoxicity at 10 µM of 7.8%.
